The values that follow come from ChEMBL document CHEMBL1125479, “Methoxytetrahydropyrans. A new series of selective and orally potent 5-lipoxygenase inhibitors” (J Med Chem, 1992).

In data set [1] the target is T1, Polyunsaturated fatty acid 5-lipoxygenase (Homo sapiens, UniProt P09917).
T1 sequence (P09917 whole entry): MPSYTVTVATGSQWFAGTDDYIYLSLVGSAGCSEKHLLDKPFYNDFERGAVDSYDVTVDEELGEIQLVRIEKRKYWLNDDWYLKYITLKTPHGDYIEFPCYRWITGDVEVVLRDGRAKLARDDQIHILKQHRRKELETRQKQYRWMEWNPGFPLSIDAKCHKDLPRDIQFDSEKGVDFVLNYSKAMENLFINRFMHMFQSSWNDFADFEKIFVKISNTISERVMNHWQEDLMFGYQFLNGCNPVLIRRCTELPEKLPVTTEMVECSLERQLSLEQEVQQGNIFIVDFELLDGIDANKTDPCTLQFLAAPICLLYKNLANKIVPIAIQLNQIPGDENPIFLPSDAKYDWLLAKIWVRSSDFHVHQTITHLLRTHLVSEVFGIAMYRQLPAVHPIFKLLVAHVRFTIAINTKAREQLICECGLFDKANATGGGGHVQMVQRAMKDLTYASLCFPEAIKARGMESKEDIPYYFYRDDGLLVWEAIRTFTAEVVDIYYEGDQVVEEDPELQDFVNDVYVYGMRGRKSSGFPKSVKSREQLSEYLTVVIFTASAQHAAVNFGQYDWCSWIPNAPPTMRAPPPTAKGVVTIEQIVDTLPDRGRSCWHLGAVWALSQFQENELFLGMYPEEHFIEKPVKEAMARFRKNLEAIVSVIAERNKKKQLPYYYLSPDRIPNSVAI
Description: In vitro inhibition of leukotriene B4 synthesis in human whole blood by inhibiting 5-lipoxygenase. The data set is classed as tissue-based. The method in brief:
(§1)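 Heparinized human whole blood preincubated with compound, then stimulated with calcium ionophore A23187; LTB4 (5-LPO product) and TxB2 (cyclooxygenase product) generation measured.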

The test system of data set [2] is Rattus norvegicus. As to the kind of experiment: Ex vivo potency in for eicosanoid generation in inflammatory exudate of rat 3 hr after peroral administration. The data set is classed as functional. The conditions noted are these: po. The method in brief:
(§2)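 Male Alderley Park rats (130-150 g) given a subcutaneous air pouch (20 mL sterile air under halothane, reinflated with 10 mL 3 days later). After a further 3 days, oral dosing (DMSO solution in 0.5% HPMC/0.1% polysorbate 80, 1 mL/kg) or vehicle, then 1 mL of 1% zymosan in saline into the pouch.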

Data set [3] can be described thus: Logarithm of partition coefficient was determined. The data set is classed as physicochemical. The following applies: octanol/water.
Data set [4] in a line: Aqueous solubility was determined. The data set is classed as physicochemical. The following applies: buffer.
The test system of data set [5] is Rattus norvegicus. As to the kind of experiment: Ex vivo potency in rat blood for eicosanoid generation 3 hr after peroral administration. Format: functional. The following applies: po. The method in brief:
(§3)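 Rats dosed orally (1 mL/kg) with compound dissolved in DMSO and suspended in 0.5% (hydroxypropyl)methylcellulose with 0.1% polysorbate 80; controls got vehicle.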

Data set [6] relates to Rattus norvegicus. As to the kind of experiment: Ex vivo potency in rat blood for eicosanoid generation 1 hr after peroral administration. The conditions noted are these: po. Format: functional. The method in brief: as §3
The species named for data set [7] is Homo sapiens. As to the kind of experiment: In vitro inhibition of leukotriene B4 in human whole blood. Format: functional. The method in brief:
as §1

The species entered for data set [8] is Mus musculus. As to the kind of experiment: In vitro inhibitory activity against leukotriene synthesis in mouse macrophages. The data set is classed as functional.
Data set [9] in a line: In vitro inhibition of thromboxane B2 in human whole blood Value. Format: tissue-based. The procedure, abridged:
as §1

The test system of data set [10] is Rattus norvegicus. As to the kind of experiment: Ex vivo potency against rat blood after 1 hr peroral administration. Format: functional. The following applies: po, 3 h, in the assay text read “after 3 hr” for “after 1 hr”. The method in brief:
as §3

Data set [11] deals with T1, Polyunsaturated fatty acid 5-lipoxygenase. Description: In vitro inhibition of leukotriene B4 synthesis in human whole blood by inhibiting 5-LPO (5-lipoxygenase). Format: tissue-based. The procedure, abridged: as §1
Data set [12] relates to Rattus norvegicus. Description: Compound was tested for the generation of eicosanoid in inflammatory exudate after 3 hr peroral administration. Format: functional. The conditions noted are these: po. The procedure, abridged: as §2
The subject of data set [13] is Rattus norvegicus. As to the kind of experiment: Ex vivo potency against rat blood after 3 hr peroral administration. Format: functional. The following applies: po. The procedure, abridged:
as §3

Where “and” joins values, the source holds several entries; their conditions need not be identical. Equal entries are not always repeated.

On to `COC1(c2cc(F)cc(OCc3cc4ccccc4n(C)c3=O)c2)CCOCC1`, for which the IC50 in [1] worked out at 0.4 µM. Further, in [2], the ED50 is more than 1.5 mg/kg.

In data set [1], `COC1(c2cc(F)cc(OCc3ccc4c(c3)C(C)(C)C(=O)N4C)c2)CCOCC1` came in with an IC50 of 0.08 µM. For the same compound, the ED50 in data set [2] is more than 1.5 mg/kg.

Turning to `COC1(c2cc(F)cc(OCc3ccc4c(c3)ncc(=O)n4C)c2)CCOCC1`, in data set [3], the “delta Log P” value is listed as -2.3. The same compound yielded an IC50 in data set [1] of 0.05 µM. The ED50 in [2] stood at 1.5 mg/kg. In addition, the “Delta logS” value in data set [4] is reported as 1.8.

In data set [1], `COC1(c2cc(F)cc(OCc3ccc4nc(O)ccc4c3)c2)CCOCC1` registered an IC50 of 0.6 µM. In data set [5], the ED50 is more than 3 mg/kg.

On to `COC1(c2cc(F)cc(OCc3ccc4c(=O)n(C)ccc4c3)c2)CCOCC1`, for which, in data set [1], the IC50 worked out at 0.2 µM. The compound also registered an ED50 in data set [2] of more than 1.5 mg/kg.

As to `COC1(c2cc(F)cc(OCc3ccc4ncncc4c3)c2)CCOCC1`, the “delta Log P” value in data set [3] is recorded as -2.1. Besides, the ED50 in data set [6] was more than 100 mg/kg. In data set [1], this compound showed an IC50 of 0.2 µM. Moreover, the “Delta logS” value in data set [4] is reported as 1.5.

Regarding `COC1(c2cccc(OCc3ccc4ccccc4c3)c2)CCN(C)CC1`, the IC50 in data set [1] is more than 40 µM.

On to `COC1(c2cccc(OCc3ccc4c(ccc(=O)n4C)c3)c2)CCOCC1`, for which, in data set [3], the “delta Log P” value is recorded as -2. Besides, the ED50 in [2] is 3 mg/kg; in [5], 1.5 mg/kg. In [4], the “Delta logS” value is on record as 1.8.

In data set [1], `COC(C)(c1cccc(OCc2ccc3ccccc3c2)c1)c1nccs1` (stereo not given) yielded an IC50 of 0.5 µM.

`COC1(c2cccc(OCc3ccc4ccccc4c3)c2)CCCOC1` (stereo not given): the IC50 in [7] stood at 2.8 µM; in data set [1], 1.7 µM.

For the compound `COC1(c2cc(F)cc(OCc3ccc4c(c3)sc(=O)n4C)c2)CCOCC1`, the “delta Log P” value in data set [3] is given as -1.2. In addition, half-maximal inhibition in data set [1] (IC50) required 0.04 µM. In [2], this compound showed an ED50 of 1.5 mg/kg. Moreover, the “Delta logS” value in [4] was 0.8.

On to `COC1(c2cccc(OCc3ccc4ccccc4c3)c2)COC1`, for which the IC50 in [1] stood at 2.5 µM.

Turning to `COC1(c2cc(F)cc(OCc3ccc4nccnc4c3)c2)CCOCC1`, the “delta Log P” value in [3] was -1.8. Further, the ED50 in [6] and in data set [2] was 30 mg/kg throughout. Besides, the “Delta logS” value in data set [4] was 1.8.

On to `COC1(c2cc(F)cc(OCc3ccc4c(c3)oc(=O)n4C)c2)CCOCC1`, for which 0.2 µM corresponded to half-maximal inhibition in [1] (IC50). In data set [2], this compound had an ED50 of more than 1.5 mg/kg.

In [1], `COC1(c2cccc(OCc3ccc4ccccc4c3)c2)CCCCOC1` (stereo not given) returned an IC50 of 2.5 µM.

Turning to `CCOC(C)=O.COC1(c2cc(F)cc(OCc3ncc4ccccc4n3)c2)CCOCC1`, in data set [3], the “delta Log P” value was -1.9. Besides, in data set [6], the ED50 was more than 10 mg/kg. In data set [1], this compound returned an IC50 of 0.2 µM. In data set [4], the Delta logS was 1.9.

`COC1(c2ccc(OCc3ccc4ccccc4c3)cc2)CCOCC1` gave a concentration for half-maximal inhibition (IC50) in data set [1] of 19 µM.

As for `COC1(c2cc(F)cc(OCc3ccc4c(c3)n(C)c(=O)n4C)c2)CCOCC1`, the “delta Log P” value in [3] is listed as -1.7. The compound further showed an IC50 in data set [1] of 0.08 µM. For the same compound, in data set [2], the ED50 worked out at 1.5 mg/kg. Also, the “Delta logS” value in data set [4] was determined as 1.

For `COC1(c2cccc(OCC#Cc3ccccn3)c2)CCOCC1`, it took a dose of 100 mg/kg to reach the 50% effect level in [6] (ED50). The same compound had an IC50 in data set [1] of 0.4 µM.

`COC1(c2cccc(OCc3ccc4ccccc4c3)c2)CC[S+]([O-])CC1` (stereo not given): the IC50 in data set [1] was found to be 4.2 µM.

As to `COC1(c2cccc(OCc3ccc4ccccc4c3)c2)CCSCC1`, the IC50 in data set [7] and in data set [1] was 0.4 µM in each case.

As to `COC1(c2cccc(OCc3ccc4ccccc4c3)c2C)CCOCC1`, inhibition in data set [1] was half-maximal at 0.6 µM (IC50).

`COC1(c2cccc(OCc3ccc4ccccc4c3)c2)CCS(=O)(=O)CC1`: the IC50 in data set [1] was found to be 10.6 µM.

Compound `COC1(c2cccc(OCc3cccc4c3ccc(=O)n4C)c2)CCOCC1` registered an IC50 in data set [1] of 1.3 µM. In addition, the ED50 in data set [5] was more than 3 mg/kg.

In turn, `COC(C)(c1nccs1)c1cccc(OCc2ccc3ccccc3c2)c1C` (stereo not given) registered an IC50 in [7] of 1 µM.

`COC1(c2cc(OCc3ccc4ccccc4c3)ccc2C)CCOCC1` came in with an IC50 in data set [1] of 40 µM.

`CCC(OC)(c1ccc(OCc2ccc3ccccc3c2)cc1)c1nccs1` (stereo not given) showed an IC50 in [1] of 40 µM.

Turning to `COC1(c2cccc(OCc3ccc4ccccc4c3)c2)CCOCC1`, the IC50 amounted to 0.0005 µM in data set [8] and 0.07 µM in data set [1]. In addition, the figures for the ED50 in [6], in [2] and in [5] were 5 mg/kg, 10 mg/kg and 10 mg/kg, respectively.

For `COC1(c2cc(F)cc(OCc3ccc4c(ccc(=O)n4C)c3)c2)CCOCC1` [ZD-2138], the “delta Log P” value in data set [3] is listed as -1.7. Moreover, the values for the ED50 in [6], in data set [2] and in [5] were 1 mg/kg, 0.3 mg/kg and 0.9 mg/kg, respectively. Further, the results for the IC50 in data set [1] and in data set [9] were 0.02 µM and more than 500 µM, respectively. Besides, the “Delta logS” value in data set [4] turned out to be 0.9.

In the case of `COC1(c2cccc(OCc3ccc4ccccc4c3)c2)CCCOCC1` (stereo not given), in [1], half-maximal inhibition (IC50) was put at 0.2 µM.

Turning to `CC(C)c1ccc2c(c1)c(SC(C)(C)C)c(CC(C)(C)C(=O)[O-])n2Cc1ccc(Cl)cc1.[Na+]`, the ED50 in data set [10] is 3 mg/kg; in data set [12], 2 mg/kg. In data set [11], this compound had an IC50 of 1.1 µM.

Take `COC1(c2cccc(OCc3ccc4ccc(=O)n(C)c4c3)c2)CCOCC1`: the IC50 in data set [1] was determined as 0.2 µM. In [5], the ED50 was more than 3 mg/kg.

With `COC1(c2cc(F)cc(OCc3ccc4oc(=O)ccc4c3)c2)CCOCC1`, the midpoint of inhibition in data set [11], the IC50, lay at 0.3 µM. In data set [13], this compound had an ED50 of more than 3 mg/kg.

`COC1(c2cccc(OCc3ccc4ccccc4c3)c2)CCOC1` (stereo not given) showed an IC50 in [1] of 0.7 µM.

The compound `CCOC(C)=O.COC1(c2cc(F)cc(OCc3cc4ccccc4nc3O)c2)CCOCC1` registered an ED50 in [6] of more than 100 mg/kg.

In the case of `CC(c1cc2ccccc2s1)N(O)C(N)=O` (stereo not given) [ZILEUTON], the ED50 in [2] came to 3 mg/kg. Also, the IC50 in data set [9] was 40 µM.

In the case of `COC1(c2cccc(OCc3ccc4ccccc4c3)c2)CCCCC1`, half-maximal inhibition in [1] (IC50) was put at 2.6 µM.

Compound `COC1(c2cccc(OCc3ccc4ccccc4c3)c2)CCC(=O)CC1` registered an IC50 in [1] of 3.4 µM.

Turning to `CCC(OC)(c1cccc(OCC#Cc2ccccc2)c1)c1nccs1` (stereo not given), the IC50 in [1] was 0.9 µM and 1 µM.

Take `COC1(c2cccc(OCC#Cc3ccccc3)c2)CCOCC1`: half-maximal inhibition in data set [1] (IC50) required 0.07 µM.

In general, IC50 refers to the concentration that gives 50% inhibition. A lower IC50 goes with greater potency in that assay. The ED50 is the dose that gives a 50% effect, or the effect in half of the subjects.
